Laboratory results as given in ChEMBL document CHEMBL1125427, “Synthesis of 3-(2-pyridylethyl)benzoxazolinone derivatives: potent analgesic and antiinflammatory compounds inhibiting prostaglandin E2” (1992).

Assays:
Assay type in all cases: functional
Mus musculus [1] = assay: Intestinal ulcerogenic activity at a dose of 60 mg/kg:group of 8 mouse considered for the test
Outline: (§1)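 Fed animals were gavaged with compound on 3 consecutive days and killed 24 h after the last dose. Intestines were examined for ulcers. Read-out: ulcer incidence per group of 8 and lesion length (mm/mouse ± SE).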

Mus musculus [2] = assay: Gastric ulcerogenic activity at a dose of 100 mg/kg
Outline: (§2)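 Mice fasted 24 h with water available. Compound in methyl cellulose vehicle given by oral gavage at 0.5 mL/100 g body weight. Animals were killed after 4 h and stomachs examined for lesions under a dissecting microscope. Read-out: ulcer incidence per group of 8 and lesion length (mm/mouse ± SE).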

Mus musculus [3] = assay: The compound was evaluated for inhibition of edema induced by arachidonic acid at 1 mg/mL
Outline: (§3)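 Mice, six per group, dosed orally at 100 mg/kg. After 60 min, 0.01 mL of phlogistic agent (arachidonic acid or bradykinin) was injected subcutaneously into the right hind paw plantar surface. Edema was measured by dial thickness gauge and the effect expressed as percent inhibition.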

Mus musculus [4] = assay: Intestinal ulcerogenic activity at a dose of 100 mg/kg; outline: as §1
Mus musculus [5] = assay: Gastric ulcerogenic activity at a dose of 60 mg/kg; outline: as §2
Mus musculus [6] = species: Mus musculus; assay: Analgesic activity in mice; design: concentration or dose not given beside the values
Outline: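 Female albino mice (22 ± 2 g, local breed), groups of eight, dosed orally at 100 mg/kg as a suspension in 5% gum arabic syrup. After 1 h, 3% acetic acid was given ip at 300 mg/kg. Stretches were counted over 10 min, starting 5 min after injection. Percent activity = |n − n'|/n × 100 against syrup-only controls (n = 6).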

Mus musculus [7] = assay: Antiinflammatory activity against CPE in mice following peroral administration of 60 mg/kg; settings: route oral
Outline: (§4)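 Female albino mice (22 ± 2 g), six per group, dosed orally. After 60 min, 0.01 mL of 2% carrageenan was injected subcutaneously into the right hind paw plantar surface. Edema was read with a dial thickness gauge 3 h later. ED50 was given in mg/kg po with 95% confidence limits.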

Mus musculus [8] = assay: Gastric ulcerogenic activity at a dose of 60 mg/kg: 8 mice were considered for the test; outline: as §2
Mus musculus [9] = assay: The compound was evaluated for inhibition of edema induced by bradykinin at 100 ug/mL; outline: as §3
Mus musculus [10] = assay: Gastric ulcerogenic activity at a dose of 300 mg/kg; outline: as §2
Mus musculus [11] = assay: Inhibitory activity against carrageenan induced paw edema in mice; design: concentration or dose not given beside the values
Mus musculus [12] = assay: The compound was evaluated for inhibition of edema induced by histamine at 10 mg/mL
Outline: (§5)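 Female albino mice (22 ± 2 g, local breed), six per group, housed in eights with free food and water, acclimatised at least 2 days. Compound given orally at 100 mg/kg; 60 min later 0.01 mL of the phlogistic agent (histamine or serotonin) injected subcutaneously into the right hind paw plantar surface. Paw edema measured with a dial thickness gauge; effect expressed as percent inhibition.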

Mus musculus [13] = assay: Intestinal ulcerogenic activity at a dose of 300 mg/kg; outline: as §1
Mus musculus [14] = assay: The compound was evaluated for inhibition of edema induced by serotonin at 250 ug/mL; outline: as §5
Mus musculus [15] = assay: The compound was evaluated for inhibition of edema induced by PGE at […]
Outline: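 Mice, six per group, dosed orally at 100 mg/kg. After 60 min, PGE2 (20 μg/0.01 mL) was injected subcutaneously into the right hind paw plantar surface. Edema was measured with a dial thickness gauge and the effect expressed as percent inhibition.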

Mus musculus [16] = assay: Intestinal ulcerogenic activity at a dose of 60 mg/kg; outline: as §1
Mus musculus [17] = assay: Intestinal ulcerogenic activity at a dose of 100 mg/kg: 8 mice were considered for the test; outline: as §1
Mus musculus [18] = assay: Gastric ulcerogenic activity at a dose of 300 mg/kg: 8 mice were considered for the test; outline: as §2
Mus musculus [19] = assay: Intestinal ulcerogenic activity at a dose of 300 mg/kg: 8 mice were considered for the test; outline: as §1
Mus musculus [20] = assay: Gastric ulcerogenic activity at a dose of 100 mg/kg: 8 mice were considered for the test; outline: as §2
Mus musculus [21] = assay: Intestinal ulcerogenic activity at a dose of 60 mg/kg: 8 mice were considered for the test; outline: as §1
Mus musculus [22] = assay: Intestinal ulcerogenic activity at a dose of 100 mg/kg: group of 8 mice were considered for the test; outline: as §1
Mus musculus [23] = assay: Intestinal ulcerogenic activity at a dose of 300 mg/kg: group of 8 mice were considered for the test; outline: as §1
Mus musculus [24] = assay: Gastric ulcerogenic activity at a dose of 30 mg/kg; outline: as §2
Mus musculus [25] = assay: Gastric ulcerogenic activity at a dose of 30 mg/kg:group of 8 mouse considered for the test; outline: as §2
Mus musculus [26] = assay: Antiinflammatory activity against CPE in mice following peroral administration of 30 mg/kg; settings: route oral; outline: as §4
Mus musculus [27] = assay: Gastric ulcerogenic activity at a dose of 300 mg/kg:group of 8 mouse considered for the test; outline: as §2
Mus musculus [28] = assay: Intestinal ulcerogenic activity at a dose of 30 mg/kg: group of 8 mice were considered for the test; outline: as §1
Mus musculus [29] = assay: Gastric ulcerogenic activity at a dose of 100 mg/kg:group of 8 mouse considered for the test; outline: as §2
Mus musculus [30] = assay: Intestinal ulcerogenic activity at a dose of 30 mg/kg; outline: as §1
Mus musculus [31] = assay: Intestinal ulcerogenic activity at a dose of 50 mg/kg: 8 mice were considered for the test; outline: as §1
Mus musculus [32] = assay: Gastric ulcerogenic activity at a dose of 50 mg/kg; outline: as §2
Mus musculus [33] = assay: Gastric ulcerogenic activity at a dose of 20 mg/kg; outline: as §2
Mus musculus [34] = assay: Antiinflammatory activity against CPE in mice following peroral administration of 20 mg/kg; settings: route oral; outline: as §4
Mus musculus [35] = assay: Intestinal ulcerogenic activity at a dose of 20 mg/kg: 8 mice were considered for the test; outline: as §1
Mus musculus [36] = assay: Intestinal ulcerogenic activity at a dose of 50 mg/kg; outline: as §1
Mus musculus [37] = assay: Gastric ulcerogenic activity at a dose of 50 mg/kg: 8 mice were considered for the test; outline: as §2
Mus musculus [38] = assay: Intestinal ulcerogenic activity at a dose of 20 mg/kg; outline: as §1
Mus musculus [39] = assay: Gastric ulcerogenic activity at a dose of 20 mg/kg: 8 mice were considered for the test; outline: as §2

| Compound | Lesion length (Mus musculus [2]) [mm mice-1] | Inhibition (Mus musculus [3]) [%] | Lesion length (Mus musculus [4]) [mm mice-1] | Lesion length (Mus musculus [5]) [mm mice-1] | Analgesic activity (Mus musculus [6]) [%] | ED50 (Mus musculus [7]) [mg/kg] | Ulcer incidence (Mus musculus [8]) [number/group] | Inhibition (Mus musculus [9]) [%] | Lesion length (Mus musculus [10]) [mm mice-1] | Inhibition (Mus musculus [11]) [%] | Inhibition (Mus musculus [12]) [%] | Lesion length (Mus musculus [13]) [mm mice-1] | Inhibition (Mus musculus [14]) [%] | Inhibition (Mus musculus [15]) [%] | Lesion length (Mus musculus [16]) [mm mice-1] | Ulcer incidence (Mus musculus [17]) [number/group] | Ulcer incidence (Mus musculus [18]) [number/group] | Ulcer incidence (Mus musculus [19]) [number/group] | Ulcer incidence (Mus musculus [20]) [number/group] | further results |
| --- | --- | --- | --- | --- | --- | --- | --- | --- | --- | --- | --- | --- | --- | --- | --- | --- | --- | --- | --- | --- |
| O=c1oc2ccc(Cl)cc2n1CCc1ccccn1 | 0.2 | 42 | 0 | 0 | 96.96 | 63 | 0 | 7 | 0.9 | 62.3 | 9 | 0.1 | 10.5 | 64.8 | 0 | 0 | 4 | 1 | 1 | Ulcer incidence (Mus musculus [1]): 0 number/group |
| O=c1oc2ccccc2n1CCc1ccncc1 | 0 | 38.9 | 0 | 0 | 96.06 | 57 | 0 | 6.4 | 0.9 | 59.1 | 7.6 | 0.1 | 9.4 | 62.2 | 0 | 0 | 5 | 2 | 0 | Ulcer incidence (Mus musculus [21]): 0 number/group |
| COc1ccc(C(=O)c2ccc3c(c2)oc(=O)n3CCc2ccccn2)cc1 |  | 40 |  |  | 80.34 |  |  | 13 |  | 30.8 | 5.4 |  | 9.9 |  |  |  |  |  |  |  |
| O=C(c1ccc2c(c1)oc(=O)n2CCc1ccccn1)c1ccccc1Cl | 0 | 46 | 0 |  | 91.74 |  |  | 6.4 | 0.4 | 37.1 | 5 | 0.2 | 18.2 | 53 |  |  |  |  |  | Ulcer incidence (Mus musculus [22]): 0 number/group; Ulcer incidence (Mus musculus [23]): 0 number/group; Lesion length (Mus musculus [24]): 0 mm mice-1; Ulcer incidence (Mus musculus [25]): 0 number/group; ED50 (Mus musculus [26]): 25.5 mg/kg; Ulcer incidence (Mus musculus [27]): 2 number/group; Ulcer incidence (Mus musculus [28]): 0 number/group; Ulcer incidence (Mus musculus [29]): 0 number/group; Lesion length (Mus musculus [30]): 0 mm mice-1 |
| O=c1oc2ccccc2n1CCc1ccccn1 |  | 41.3 | 0 | 0 | 92.17 | 55 | 0 | 6 | 0.7 | 55.2 | 5.5 | 0.07 | 10.2 | 56.2 | 0 | 0 | 4 | 0 | 1 | Ulcer incidence (Mus musculus [21]): 0 number/group |
| O=c1oc2ccc(Cl)cc2n1CCc1ccncc1 | 0.4 | 51.2 | 0.15 |  | 100 |  |  | 9 |  | 68.5 | 11 |  | 13.1 | 68 |  | 0 |  |  | 1 | Ulcer incidence (Mus musculus [31]): 0 number/group; Lesion length (Mus musculus [32]): 0 mm mice-1; Lesion length (Mus musculus [33]): 0 mm mice-1; ED50 (Mus musculus [34]): 18.2 mg/kg; Ulcer incidence (Mus musculus [35]): 0 number/group; Lesion length (Mus musculus [36]): 0 mm mice-1; Ulcer incidence (Mus musculus [37]): 0 number/group; Lesion length (Mus musculus [38]): 0 mm mice-1; Ulcer incidence (Mus musculus [39]): 0 number/group |
| CC(=O)c1ccc2c(c1)oc(=O)n2CCc1ccncc1 |  |  |  |  | 38.46 |  |  |  |  | 10.3 |  |  |  |  |  |  |  |  |  |  |
